Reference: ChEMBL document CHEMBL2176925, “Novel ¹⁸F-labeled benzoxazole derivatives as potential positron emission tomography probes for imaging of cerebral β-amyloid plaques in Alzheimer's disease” (J Med Chem, 2012)

Columns and labels:
Lung [1] = test: Drug uptake in ddY mouse lung at 370 kBq/100 ul, iv at 30 mins by gamma-counting analysis; type: ADME, organism-based; conditions: in vivo, 0.5 h
Outline: (§1)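 Normal male ddY mice (5 weeks, 20−22 g, n = 5) received 370 kBq of tracer in 100 μL saline with 5% EtOH via tail vein. Mice were sacrificed at set times after injection, and organs were excised, weighed and γ-counted against diluted injectate aliquots. Values are %ID per gram, except stomach and intestine as %ID per organ, given as mean ± SD of 5 mice.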

Lung [2] = test: Drug uptake in ddY mouse lung at 370 kBq/100 ul, iv at 10 mins by gamma-counting analysis; type: ADME, organism-based; conditions: in vivo; outline: as §1
Spleen [3] = test: Drug uptake in ddY mouse spleen at 370 kBq/100 ul, iv at 60 mins by gamma-counting analysis; type: ADME, organism-based; conditions: in vivo, 1 h; outline: as §1
Spleen [4] = test: Drug uptake in ddY mouse spleen at 370 kBq/100 ul, iv at 30 mins by gamma-counting analysis; type: ADME, organism-based; conditions: in vivo, 0.5 h; outline: as §1
Spleen [5] = test: Drug uptake in ddY mouse spleen at 370 kBq/100 ul, iv at 10 mins by gamma-counting analysis; type: ADME, organism-based; conditions: in vivo; outline: as §1
Spleen [6] = test: Drug uptake in ddY mouse spleen at 370 kBq/100 ul, iv at 2 mins by gamma-counting analysis; type: ADME, organism-based; conditions: in vivo; outline: as §1
Liver [7] = test: Drug uptake in ddY mouse liver at 370 kBq/100 ul, iv at 30 mins by gamma-counting analysis; type: ADME, organism-based; conditions: in vivo, 0.5 h; outline: as §1
[8] = Displacement of [125I]IMPY from amyloid beta (1 to 42) fibrils after 2 hrs by gamma-counting analysis
Outline: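 Competition binding with aggregated Aβ1-42 fibrils (60 nM final) and [125I]IMPY. Inhibitors were tested at 10⁻⁵–10⁻¹⁰ M (in ethanol) in 0.2 M PBS, pH 7.4, 1 mL, for 2 h at 37 °C with shaking. Nonspecific binding was defined with 1 μM IMPY. Bound ligand was collected by GF/B filtration and γ-counted. Ki was derived from IC50 via Cheng–Prusoff.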

Lung [9] = test: Drug uptake in ddY mouse lung at 370 kBq/100 ul, iv at 2 mins by gamma-counting analysis; type: ADME, organism-based; conditions: in vivo; outline: as §1
Liver [10] = test: Drug uptake in ddY mouse liver at 370 kBq/100 ul, iv at 2 mins by gamma-counting analysis; type: ADME, organism-based; conditions: in vivo; outline: as §1
Heart [11] = test: Drug uptake in ddY mouse heart at 370 kBq/100 ul, iv at 60 mins by gamma-counting analysis; type: ADME, organism-based; conditions: in vivo, 1 h; outline: as §1
Heart [12] = test: Drug uptake in ddY mouse heart at 370 kBq/100 ul, iv at 30 mins by gamma-counting analysis; type: ADME, organism-based; conditions: in vivo, 0.5 h; outline: as §1
Heart [13] = test: Drug uptake in ddY mouse heart at 370 kBq/100 ul, iv at 2 mins by gamma-counting analysis; type: ADME, organism-based; conditions: in vivo; outline: as §1
Bone [14] = test: Drug uptake in ddY mouse bone at 370 kBq/100 ul, iv at 10 mins by gamma-counting analysis; type: ADME, organism-based, Bone element; conditions: in vivo; outline: as §1
Bone [15] = test: Drug uptake in ddY mouse bone at 370 kBq/100 ul, iv at 30 mins by gamma-counting analysis; type: ADME, organism-based, Bone element; conditions: in vivo, 0.5 h; outline: as §1
Brain [16] = test: Drug uptake in ddY mouse brain at 370 kBq/100 ul, iv at 30 mins by gamma-counting analysis; type: ADME, organism-based; conditions: in vivo, 0.5 h; outline: as §1
Brain [17] = test: Drug uptake in ddY mouse brain at 370 kBq/100 ul, iv at 10 mins by gamma-counting analysis; type: ADME, organism-based; conditions: in vivo; outline: as §1
Blood [18] = test: Drug uptake in ddY mouse blood at 370 kBq/100 ul, iv at 60 mins by gamma-counting analysis; type: ADME, organism-based; conditions: in vivo, 1 h; outline: as §1
Blood [19] = test: Drug uptake in ddY mouse blood at 370 kBq/100 ul, iv at 30 mins by gamma-counting analysis; type: ADME, organism-based; conditions: in vivo, 0.5 h; outline: as §1
Brain [20] = test: Drug uptake in healthy human brain at 370 kBq/100 ul after 1 hr by immunohistochemical staining method; type: ADME, tissue-based
Outline: (§2)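 Paraffin sections of brain were used: C57BL6 mice (wild-type, 12 months), human AD (person) and normal human. Sections were deparaffinized through xylene and graded ethanol, then equilibrated 30 min in PBS (0.2 M, pH 7.4). Incubated 1 h at room temperature with tracer, 370 kBq/100 μL, washed 1 min in 50% ethanol and rinsed with water. Imaging plate exposed overnight. Plaques confirmed by thioflavin-S or anti-Aβ1-42 monoclonal immunostaining.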

Brain [21] = test: Drug uptake in healthy human brain at 370 kBq/100 ul after 1 hr by autoradiographic analysis; type: ADME, tissue-based; outline: as §2
Brain [22] = test: Drug uptake in wild type C57BL6 mouse brain at 40.7 MBq, iv after 30 mins by autoradiographic analysis; type: ADME, organism-based; conditions: in vivo, 0.5 h
Outline: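 Wild-type C57BL6 mice (18 months) received 40.7 MBq tracer iv via the femoral vein in 100 μL saline with 5% EtOH. Decapitated at 30 min, and brains frozen in powdered dry ice. 20 μm sections exposed to an imaging plate for 8 h, then the same sections stained with thioflavin-S.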

[23] = n-Octanol-PBS buffer partition coefficient, log D of the compound at 370 kBq after 3 mins at pH 7.4; type: physicochemical
Outline: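 For log D, tubes containing n-octanol and PBS were vortexed 3 min at room temperature and centrifuged 5 min at 3000 rpm. Weighed samples of the octanol (100 μL) and buffer (500 μL) layers were counted. Log D is the log of the ratio of counts per gram, octanol to PBS.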

Brain [24] = test: Ratio of drug uptake in brain at 2 mins to drug uptake in brain at 60 mins in ddY mouse at 370 kBq/100 ul, iv; type: ADME, organism-based; conditions: in vivo
Outline: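 Tail-vein injection of 370 kBq/100 μL (saline, 5% EtOH) into male ddY mice (5 weeks, 20−22 g, n = 5). Brain excised at 2 and 60 min, weighed and γ-counted against diluted injectate. Uptake is %ID/g, and the ratio is brain at 2 min divided by brain at 60 min.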

Intestine [25] = test: Drug uptake in ddY mouse intestine at 370 kBq/100 ul, iv at 60 mins by gamma-counting analysis; type: ADME, organism-based; conditions: in vivo, 1 h; outline: as §1
Intestine [26] = test: Drug uptake in ddY mouse intestine at 370 kBq/100 ul, iv at 30 mins by gamma-counting analysis; type: ADME, organism-based; conditions: in vivo, 0.5 h; outline: as §1
Intestine [27] = test: Drug uptake in ddY mouse intestine at 370 kBq/100 ul, iv at 2 mins by gamma-counting analysis; type: ADME, organism-based; conditions: in vivo; outline: as §1
Stomach [28] = test: Drug uptake in ddY mouse stomach assessed per organ at 370 kBq/100 ul, iv at 60 mins by gamma-counting analysis; type: ADME, organism-based; conditions: in vivo, 1 h
Outline: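 Male ddY mice (5 weeks, 20−22 g, n = 5) received tracer in saline with 5% EtOH, 370 kBq/100 μL, by tail vein. Killed at set times after dosing. Stomach removed, weighed and γ-counted against diluted aliquots of the injected dose. Reported as % injected dose per organ, mean ± SD of 5 mice.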

Stomach [29] = test: Drug uptake in ddY mouse stomach assessed per organ at 370 kBq/100 ul, iv at 10 mins by gamma-counting analysis; type: ADME, organism-based; conditions: in vivo; outline: as §1
Stomach [30] = test: Drug uptake in ddY mouse stomach assessed per organ at 370 kBq/100 ul, iv at 2 mins by gamma-counting analysis; type: ADME, organism-based; conditions: in vivo; outline: as §1
Kidney [31] = test: Drug uptake in ddY mouse kidney at 370 kBq/100 ul, iv at 60 mins by gamma-counting analysis; type: ADME, organism-based; conditions: in vivo, 1 h; outline: as §1
Kidney [32] = test: Drug uptake in ddY mouse kidney at 370 kBq/100 ul, iv at 30 mins by gamma-counting analysis; type: ADME, organism-based; conditions: in vivo, 0.5 h; outline: as §1

Row | Drug uptake (Lung [1]) [% ID/g] | Drug uptake (Lung [2]) [% ID/g] | Drug uptake (Spleen [3]) [% ID/g] | Drug uptake (Spleen [4]) [% ID/g] | Drug uptake (Spleen [5]) [% ID/g] | Drug uptake (Spleen [6]) [% ID/g] | Drug uptake (Liver [7]) [% ID/g] | Ki [8] [nM] | Drug uptake (Lung [9]) [% ID/g] | Drug uptake (Liver [10]) [% ID/g] | Drug uptake (Heart [11]) [% ID/g] | Drug uptake (Heart [12]) [% ID/g] | Drug uptake (Heart [13]) [% ID/g] | Drug uptake (Bone [14]) [% ID/g] | Drug uptake (Bone [15]) [% ID/g] | Drug uptake (Brain [16]) [% ID/g] | Drug uptake (Brain [17]) [% ID/g] | Drug uptake (Blood [18]) [% ID/g] | Drug uptake (Blood [19]) [% ID/g] | Drug uptake (Brain [20]) | Compound | also measured
1 | 3.28 | 3.64 | 2.25 | 2.53 | 2.88 | 3.6 | 9.2 | 3.9 | 5.18 | 13.04 | 3.13 | 3.14 | 5.55 | 1.07 | 1.96 | 2.5 | 3.37 | 3.33 | 2.84 | Not Active | CN(C)c1ccc(-c2nc3cc(OCCOCCOCC[18F])ccc3o2)cc1 | Drug uptake (Brain [21]): Not Active; Drug uptake (Brain [22]): Not Active; logD at 0.05 h [23]: 3.45; Ratio (Brain [24]): 2.5; Drug uptake (Intestine [25]): 15.82 % ID/g; Drug uptake (Intestine [26]): 22.59 % ID/g; Drug uptake (Intestine [27]): 4.8 % ID/g; Drug uptake (Stomach [28]): 1.41 %ID; Drug uptake (Stomach [29]): 1.37 %ID; Drug uptake (Stomach [30]): 1.1 %ID; Drug uptake (Kidney [31]): 3.68 % ID/g; Drug uptake (Kidney [32]): 4.08 % ID/g
2 | 5.3 | 5.64 | 3.42 | 3.92 | 4.22 | 3.9 | 19.31 | 9.3 | 8.18 | 20.28 | 4.32 | 4.84 | 8.57 | 2.32 | 3.74 | 4.07 | 4.41 | 4.87 | 4.67 | Not Active | CNc1ccc(-c2nc3cc(OCCOCCOCC[18F])ccc3o2)cc1 | Drug uptake (Brain [21]): Not Active; Drug uptake (Brain [22]): Not Active; logD at 0.05 h [23]: 3.09; Ratio (Brain [24]): 2.67; Drug uptake (Intestine [25]): 23.91 % ID/g; Drug uptake (Intestine [26]): 23.92 % ID/g; Drug uptake (Intestine [27]): 11.33 % ID/g; Drug uptake (Stomach [28]): 1.87 %ID; Drug uptake (Stomach [29]): 2.36 %ID; Drug uptake (Stomach [30]): 1.59 %ID; Drug uptake (Kidney [31]): 5.4 % ID/g; Drug uptake (Kidney [32]): 6.84 % ID/g
